Data on 11 compounds can be found in paper PMC2859677 (Journal of medicinal chemistry, 2010).

Data set [1] has as its target T1, TLR2 (Homo sapiens, UniProt O60603). The experiment in a line: NF-κB induction. The class given is cell-based. The essentials: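 HEK293 cells stably transfected with TLR2, MD2, CD14 and a secreted alkaline phosphatase (sAP) reporter under NF-κB/AP-1 promoters. Cells were kept in selection medium with zeocin and normocin. They were grown in 384-well plates to confluency, then given graded concentrations of stimuli. Supernatant sAP, taken as proportional to NF-κB induction, was read at 620 nm with an alkaline phosphatase-specific chromogen in detection medium.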
Target sequence in this assay (O60603 21-784): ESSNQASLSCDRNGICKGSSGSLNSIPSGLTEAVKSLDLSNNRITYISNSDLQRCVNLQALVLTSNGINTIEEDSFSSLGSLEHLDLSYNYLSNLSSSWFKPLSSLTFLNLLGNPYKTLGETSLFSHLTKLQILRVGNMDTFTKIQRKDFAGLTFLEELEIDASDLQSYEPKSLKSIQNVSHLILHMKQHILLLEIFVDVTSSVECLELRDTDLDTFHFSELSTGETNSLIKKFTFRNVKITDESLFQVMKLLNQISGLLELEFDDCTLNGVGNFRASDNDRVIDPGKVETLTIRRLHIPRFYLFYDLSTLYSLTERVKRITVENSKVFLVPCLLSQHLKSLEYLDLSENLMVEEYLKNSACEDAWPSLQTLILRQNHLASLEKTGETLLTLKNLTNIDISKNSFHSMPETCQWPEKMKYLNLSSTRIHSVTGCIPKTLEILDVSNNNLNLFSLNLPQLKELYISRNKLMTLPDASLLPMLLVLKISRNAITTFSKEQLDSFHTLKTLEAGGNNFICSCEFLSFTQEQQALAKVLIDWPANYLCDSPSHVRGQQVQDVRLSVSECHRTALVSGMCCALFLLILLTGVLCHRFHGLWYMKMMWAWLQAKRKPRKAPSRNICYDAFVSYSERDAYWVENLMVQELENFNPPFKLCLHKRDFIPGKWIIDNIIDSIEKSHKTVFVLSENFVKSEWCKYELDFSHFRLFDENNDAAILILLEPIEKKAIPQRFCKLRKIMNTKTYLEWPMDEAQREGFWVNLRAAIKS
Target sequence in this assay (Q9Y2C9 32-796 partner): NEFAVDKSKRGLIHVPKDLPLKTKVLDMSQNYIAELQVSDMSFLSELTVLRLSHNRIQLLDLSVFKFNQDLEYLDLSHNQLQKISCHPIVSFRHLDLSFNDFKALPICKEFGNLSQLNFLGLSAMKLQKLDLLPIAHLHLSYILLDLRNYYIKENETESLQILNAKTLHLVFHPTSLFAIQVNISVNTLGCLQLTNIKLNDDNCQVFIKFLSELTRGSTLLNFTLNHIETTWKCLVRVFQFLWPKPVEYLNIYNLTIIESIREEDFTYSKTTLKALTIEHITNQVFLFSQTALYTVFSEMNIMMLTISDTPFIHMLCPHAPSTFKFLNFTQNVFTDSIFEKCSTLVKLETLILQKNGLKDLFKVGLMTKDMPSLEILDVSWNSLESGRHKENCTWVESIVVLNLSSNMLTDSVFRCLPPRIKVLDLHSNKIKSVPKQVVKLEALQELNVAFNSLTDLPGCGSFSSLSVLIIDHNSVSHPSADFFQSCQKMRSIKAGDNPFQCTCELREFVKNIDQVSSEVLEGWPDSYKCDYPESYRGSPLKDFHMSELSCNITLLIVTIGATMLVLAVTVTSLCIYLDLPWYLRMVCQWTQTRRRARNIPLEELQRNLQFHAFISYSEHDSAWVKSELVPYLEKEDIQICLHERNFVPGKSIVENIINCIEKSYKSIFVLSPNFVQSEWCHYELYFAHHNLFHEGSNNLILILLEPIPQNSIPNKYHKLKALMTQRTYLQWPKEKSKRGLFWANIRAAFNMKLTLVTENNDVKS

Data set [2] addresses T1, TLR2. As to the kind of experiment: Test of compounds as TLR2 receptor antagonists. Type of data set: cell-based.
Target sequence in this assay (O60603 21-784): as the sequence (O60603 21-784) above
Data set [3] relates to rabbits. The experiment in a line: Fever response / acute toxicity in rabbits. Type of data set: in vivo, rabbit. The following applies: dose of 100 ng/kg, manuscript in preparation.
For data set [4], the system named is murine cells. The following applies: cited from earlier work.
The subject of data set [5] is patients with inoperable carcinoma of the pancreas. As to conditions: single intraoperative 20–30 μg intratumoral injection; cited from earlier work.

As a reminder, the IC50 is the concentration that inhibits the measured activity by half. Low readings indicate greater potency, high ones weaker potency.

As to `CCCCCCCCCCCCCCCCOC[C@H](CSC[C@H](N)C(=O)N[C@@H](CO)C(=O)OC)OCCCCCCCCCCCCCCCC` [Compound 28, (S)-methyl 2-((R)-2-amino-3-((R)-2,3-bis(hexadecyloxy)propylthio)propanamido)-3-hydroxypropanoate], the “TLR2 agonistic activity (in words)” value in data set [1] (human TLR2 reporter gene assay) is “entirely inactive”. The “Activity as TLR2 receptor antagonist” value in data set [2] is “inactive”.

As to `CCCCCCCCCCCCCCCC(=O)OC[C@@H](CSCCN)OC(=O)CCCCCCCCCCCCCCC` [Compound 6b, (S)-3-(2-aminoethylthio)propane-1,2-diyl dipalmitate], the “TLR2 agonistic activity (in words)” value in data set [1] (human TLR2 reporter gene assay) was “completely inactive”. Further, the “Activity as TLR2 receptor antagonist” value in data set [2] is “inactive”.

`CCCCCCCCCCCCCCCC(=O)NC[C@H](CSC[C@H](N)C(=O)N[C@@H](CO)C(=O)OC)NC(=O)CCCCCCCCCCCCCCC` [Compound 45, (S)-methyl 2-((R)-2-amino-3-((R)-2,3-dipalmitamidopropylthio)-propanamido)-3-hydroxypropanoate]: in data set [1] (human TLR2 reporter gene assay), the “TLR2 agonistic activity (in words)” value is “completely inactive”. The “Activity as TLR2 receptor antagonist” value in data set [2] was “inactive”.

Take `CCCCCCCCCCCCCCCC(=O)OC[C@H](COCC(N)C(=O)N[C@@H](CO)C(=O)OC)OC(=O)CCCCCCCCCCCCCCC` (stereo partly drawn) [Compound 21a, (S)-3-(2-amino-3-((S)-3-hydroxy-1-methoxy-1-oxopropan-2-ylamino)-3-oxopropoxy)propane-1,2-diyl dipalmitate]: the “Activity as TLR2 receptor antagonist” value in data set [2] was “inactive”.

In the case of `CCCCCCCCCCCCCCCC(=O)OC[C@H](CSC[C@H](N)C(=O)OC)OC(=O)CCCCCCCCCCCCCCC` [Compound 11, (R)-3-((R)-2-amino-3-methoxy-3-oxopropylthio)propane-1,2-diyl dipalmitate], the “TLR2 agonistic activity (in words)” value in data set [1] (human TLR2 reporter gene assay) was “weakly TLR2-agonistic”.

With `CCCCCCCCCCCCCCCC(=O)OC[C@H](COCC(N)C(=O)N[C@H](CO)C(=O)OC)OC(=O)CCCCCCCCCCCCCCC` (stereo partly drawn) [Compound 21b, (S)-3-(2-amino-3-((R)-3-hydroxy-1-methoxy-1-oxopropan-2-ylamino)-3-oxopropoxy)propane-1,2-diyl dipalmitate], the “TLR2 agonistic activity (in words)” value in data set [1] (at the highest concentration tested) was “inactive”. Besides, the “Activity as TLR2 receptor antagonist” value in data set [2] is “inactive”.

In the case of lipopolysaccharide [LPS], the Fever response entry in data set [3] is reported as “robust fever response”. In addition, in data set [4], the Secretion of chemokines result is recorded as “potently induced the secretion of a similar pattern of chemokines”.

On to `CCCCCCCCCCCCCCCC(=O)OC[C@@H](CSCCNC(=O)[C@H](N)CO)OC(=O)CCCCCCCCCCCCCCC` [Compound 8b, (S)-3-(2-((R)-2-amino-3-hydroxypropanamido)ethylthio)propane-1,2-diyl dipalmitate], for which, in data set [1] (human TLR2 reporter gene assay), the “TLR2 agonistic activity (in words)” value is given as “only 8a was active”.

For the compound MALP-2, in data set [5], the “Efficacy (survival)” value is “efficacious in prolonging survival” and the Tolerability result was “well-tolerated”.

Compound `CCCCCCCCCCCCCCCC(=O)OC[C@H](CSCCN)OC(=O)CCCCCCCCCCCCCCC` [Compound 6a, (R)-3-(2-aminoethylthio)propane-1,2-diyl dipalmitate] registered an IC50 in data set [1] of 1000 nM. The “TLR2 agonistic activity (in words)” value in data set [1] (human TLR2 reporter gene assay) was “weakly active”. Further, the “Activity as TLR2 receptor antagonist” value in data set [2] was “inactive”.

For `CCCCCCCCCCCCCCCC(=O)N[C@H](COC(=O)CCCCCCCCCCCCCCC)CSC[C@H](N)C(=O)N[C@@H](CO)C(=O)OC.O=C(O)C(F)(F)F` [Compound 37, (R)-3-((R)-2-amino-3-((S)-3-hydroxy-1-methoxy-1-oxopropan-2-ylamino)-3-oxopropylthio)-2-palmitamidopropyl palmitate], the “TLR2 agonistic activity relative to reference lipopeptide PAM2CSK4” value in data set [1] (compared with PAM2CSK4) is on record as “weaker by about three orders of magnitude”. Moreover, the “TLR2 agonistic activity (in words)” value in data set [1] (human TLR2 reporter gene assay) is “partially active”. The “Activity as TLR2 receptor antagonist” value in data set [2] is “inactive”.
